The record followed here is ChEMBL document CHEMBL3352409, “Synthetic reactions with rare taccalonolides reveal the value of C-22,23 epoxidation for microtubule stabilizing potency” (J Med Chem, 2014).

As a reminder, the IC50 is the concentration needed to halve the response being measured.

Series [1] has as its system HeLa. The experiment in a line: Antiproliferative activity against human HeLa cells by SRB assay. It counts as functional, cell-based. Put shortly: (§1)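 SRB assay in HeLa cells, IC50 from concentration-response; three independent experiments, each in triplicate, reported with standard deviation.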
For orientation: Sulforhodamine B stains cellular protein and so reports cell mass.

The target of series [2] is T1, Tubulin (Sus scrofa) (UniProt P02554+P02550). Briefly: Binding affinity to purified porcine brain tubulin at 6 uM by turbidimetry. Put shortly:
(§2)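 Compound added from 100× EtOH stock (1% final EtOH). Polymerization started by shift to 37 °C and followed as turbidity at OD340.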

Series [3] deals with Mus musculus. Briefly: Toxicity in human MDA-MB-231 cells xenografted nu/nu mouse assessed as weight loss at 0.75 mg/kg, ip on days 0, 3 and 7 measured on day 17. Also on record: dose 0.75 mg/kg, route intraperitoneal. The conditions noted are these: in vivo. The format is organism-based. Put shortly: (§3)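 MDA-MB-231 fragments implanted bilaterally in female nu/nu mice; groups of 5, dosing started at mean tumor size 134 mm3. Compound given ip on days 0, 3 and 7, from a 1 mg/mL EtOH stock diluted at least 1:10 in 200 µL PBS. Tumor volume and weight measured 2-3 times weekly; 10 tumors averaged, with standard error; mice sacrificed day 21.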
(In xenograft studies the graft and the host belong to different species.)

Series [4] deals with MDA-MB-231. The experiment in a line: Antitumor activity against human MDA-MB-231 cells xenografted in nu/nu mouse assessed as tumor growth inhibition at 0.75 mg/kg, ip on days 0, 3 and 7 measured on day 21. The format is functional, organism-based. Also on record: dose 0.75 mg/kg. The gist of the method:
as §3

The test system of series [5] is HeLa. Briefly: Stabilization of microtubules in interphase human HeLa cells at 10 nM after 18 hrs by immunofluorescence microscopy. It counts as cell-based. Put shortly:
(§4)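 Interphase HeLa cells exposed to compound or EtOH vehicle for 18 h. Microtubules stained with a β-tubulin antibody and imaged by fluorescence microscopy.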

Series [6] concerns HeLa. The experiment in a line: Ratio of taccalonolide B IC50 to compound IC50 for human HeLa cells by SRB assay. The format is functional.
Series [7] has as its system HeLa. Briefly: Antiproliferative activity against human HeLa cells up to 50 uM by SRB assay. It counts as functional, cell-based. The gist of the method:
as §1

For series [8], the system named is HeLa. Briefly: Stabilization of microtubules in interphase human HeLa cells at 4 nM after 18 hrs by immunofluorescence microscopy. It counts as cell-based. The gist of the method: as §4
Series [9] has as its system Mus musculus. The experiment in a line: Toxicity in human MDA-MB-231 cells xenografted nu/nu mouse assessed as weight loss at 0.25 mg/kg, ip on days 0 and 3 measured on day 17. It counts as organism-based. Also on record: dose 0.25 mg/kg, route intraperitoneal. To be noted: in vivo. The gist of the method:
(§5)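 MDA-MB-231 tumor fragments implanted bilaterally in female nu/nu mice; randomized groups of 5, dosing started at mean tumor size 134 mm3. Compound given ip at 0.25 mg/kg on days 0 and 3, from a 1.25 mg/mL EtOH stock diluted at least 1:10 in 200 µL PBS. Tumor volume and body weight recorded 2-3 times weekly; 10 tumors averaged, with standard error.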

The test system of series [10] is Mus musculus. The experiment in a line: Toxicity in human MDA-MB-231 cells xenografted nu/nu mouse assessed as mortality at 0.375 mg/kg, ip on days 0 and 3 measured on day 8 to day 11. The format is organism-based. On the set-up: dose 0.375 mg/kg, route intraperitoneal. To be noted: in vivo. The gist of the method: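 Female nu/nu mice with bilateral MDA-MB-231 tumor fragment implants, groups of 5. Two doses were given on days 0 and 3, starting when mean tumor size was 134 mm3. Stock in 100% EtOH (1.25 mg/mL) was diluted at least 1:10 in 200 µL PBS just before ip injection. Mice were checked daily during dosing, weighed 2-3 times weekly, and scored for lethality after the last dose.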

In series [11] the test system is Mus musculus. Briefly: Toxicity in human MDA-MB-231 cells xenografted nu/nu mouse assessed as weight loss at 0.25 mg/kg, ip on days 0 and 3 measured on day 7. To be noted: in vivo. Also on record: dose 0.25 mg/kg, route intraperitoneal. It counts as organism-based. The gist of the method:
as §5

Series [12] relates to MDA-MB-231. The experiment in a line: Antitumor activity against human MDA-MB-231 cells xenografted in nu/nu mouse assessed as tumor growth inhibition at 0.25 mg/kg, ip on days 0 and 3 measured after 1 week post final dose. The format is functional, organism-based. On the set-up: dose 0.25 mg/kg. Put shortly:
as §5

Series [13] concerns the target T1, Tubulin (Sus scrofa). The experiment in a line: Binding affinity to purified porcine brain tubulin at 0.7 uM by turbidimetry. The gist of the method: as §2
Series [14] concerns MDA-MB-231. Briefly: Antitumor activity against human MDA-MB-231 cells xenografted in nu/nu mouse assessed as tumor growth inhibition at 0.25 mg/kg, ip on days 0 and 3 measured on day 7. It counts as functional, organism-based. Also on record: dose 0.25 mg/kg. The gist of the method: as §5
Series [15] relates to MDA-MB-231. Briefly: Antitumor activity against human MDA-MB-231 cells xenografted in nu/nu mouse assessed as tumor growth inhibition at 0.25 mg/kg, ip on days 0 and 3 measured after 17 days. The format is functional, organism-based. On the set-up: dose 0.25 mg/kg. Put shortly:
as §5

The subject of series [16] is HeLa. The experiment in a line: Ratio of taccalonolide AM IC50 to compound IC50 for human HeLa cells by SRB assay. The format is functional.
For series [17], the system named is HeLa. Briefly: Ratio of taccalonolide A IC50 to compound IC50 for human HeLa cells by SRB assay. It counts as functional.

Molecules are shown by their SMILES. The source made the active and inactive calls. No cut-off for these calls is given here.

T1 sequence (P02550 whole entry, looked up): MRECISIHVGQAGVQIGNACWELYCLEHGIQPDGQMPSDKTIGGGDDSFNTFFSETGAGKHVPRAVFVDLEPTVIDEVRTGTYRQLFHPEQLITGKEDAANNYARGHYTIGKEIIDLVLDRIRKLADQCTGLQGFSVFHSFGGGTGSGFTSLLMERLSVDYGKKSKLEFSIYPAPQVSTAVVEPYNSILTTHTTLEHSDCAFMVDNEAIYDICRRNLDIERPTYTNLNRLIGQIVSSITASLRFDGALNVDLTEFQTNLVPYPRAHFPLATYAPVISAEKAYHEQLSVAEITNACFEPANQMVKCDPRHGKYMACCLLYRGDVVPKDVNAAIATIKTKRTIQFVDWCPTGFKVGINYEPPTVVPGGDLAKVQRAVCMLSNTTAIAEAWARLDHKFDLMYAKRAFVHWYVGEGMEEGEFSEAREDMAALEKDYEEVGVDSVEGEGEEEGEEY
T1 sequence (P02554 whole entry, looked up): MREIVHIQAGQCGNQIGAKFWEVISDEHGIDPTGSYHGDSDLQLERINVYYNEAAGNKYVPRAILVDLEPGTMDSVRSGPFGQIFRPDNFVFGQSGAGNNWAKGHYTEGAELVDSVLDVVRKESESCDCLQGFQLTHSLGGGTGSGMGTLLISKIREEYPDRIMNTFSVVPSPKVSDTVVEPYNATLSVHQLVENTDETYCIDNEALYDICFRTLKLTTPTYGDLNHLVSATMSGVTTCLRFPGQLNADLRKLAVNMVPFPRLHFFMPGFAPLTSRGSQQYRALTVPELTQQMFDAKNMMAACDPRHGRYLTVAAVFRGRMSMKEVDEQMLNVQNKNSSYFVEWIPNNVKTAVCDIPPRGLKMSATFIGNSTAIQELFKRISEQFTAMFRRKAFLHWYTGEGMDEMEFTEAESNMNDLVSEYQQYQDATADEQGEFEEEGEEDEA

`CC(=O)O[C@H]1C[C@H]2[C@H]([C@@H]3[C@@H](O)[C@@H]4[C@H]([C@H](C)[C@@H]5O[C@@]56OC(=O)[C@@](C)(O)[C@]46C)[C@]31C)[C@@H](O)C(=O)[C@H]1C[C@@H]3O[C@@H]3[C@H](OC(C)=O)[C@@]12C` came in with a 50% inhibitory concentration (IC50) in series [1] of 14.5 nM.

For the compound `CC(=O)O[C@H]1C[C@H]2[C@H]([C@@H]3[C@@H](O)[C@@H]4[C@H]([C@H](C)[C@@H]5O[C@@]56OC(=O)[C@@](C)(O)[C@]46C)[C@]31C)[C@@H](O)C(=O)[C@H]1C[C@@H]3O[C@@H]3[C@H](OC(=O)CC(C)C)[C@@]12C`, the outcome in series [2] and in series [5] was Active. The same compound gave an IC50 in series [1] of 0.88 nM. In series [3], the Activity entry is recorded as “Non-toxic”. The result in series [4] was inactive.

`CC(=O)O[C@@H]1[C@H]2[C@H]3[C@H]([C@H](OC(C)=O)[C@H](OC(C)=O)[C@]2(C)[C@H]2[C@H](C)[C@@H]4O[C@@]45OC(=O)[C@@](C)(O)[C@]5(C)[C@H]12)[C@@]1(C)[C@@H](OC(C)=O)[C@H]2O[C@H]2C[C@]1(O)C(=O)[C@@H]3O` showed an IC50 in [1] of 17.2 nM. As to `CC(=O)O[C@H]1[C@H]2[C@H]([C@@H]3[C@@H](O)[C@@H]4[C@H]([C@H](C)[C@@H]5O[C@@]56OC(=O)[C@@](C)(O)[C@]46C)[C@@]3(C)[C@H]1OC(C)=O)[C@@H](O)C(=O)[C@H]1C[C@@H]3O[C@@H]3[C@H](OC(C)=O)[C@]21C`, the “Ratio IC50” value in series [6] is listed as 734. In the case of `CC(=O)O[C@H]1C[C@H]2[C@H]([C@@H]3[C@@H](O)[C@@H]4[C@H]([C@H](C)[C@@H]5O[C@@]56OC(=O)[C@@](C)(O)[C@]46C)[C@]31C)[C@@H](O)C(=O)[C@H]1C[C@@H]3O[C@@H]3[C@H](O)[C@@]12C`, half-maximal inhibition in series [1] (IC50) required 685 nM.

As for `CC(=O)O[C@H]1[C@H]2[C@@H]([C@@H](O)[C@@H](O)[C@H]3C[C@@H]4O[C@@H]4[C@H](OC(C)=O)[C@]23C)[C@@H]2[C@@H](O)[C@@H]3[C@H]([C@H](C)C=C4OC(=O)[C@@](C)(O)[C@@]43C)[C@@]2(C)[C@H]1OC(C)=O`, the result in series [7] was inactive. In series [1], `CC(=O)O[C@@H]1[C@H]2[C@@H]3[C@@H](OC(C)=O)C(=O)[C@@]4(O)C[C@@H]5O[C@@H]5[C@H](OC(=O)CC(C)C)[C@]4(C)[C@H]3C[C@H](OC(C)=O)[C@]2(C)[C@H]2[C@H](C)[C@@H]3O[C@@]34OC(=O)[C@@](C)(O)[C@]4(C)[C@H]12` came in with an IC50 of 0.45 nM. Further, the outcome in series [8] and in series [13] was Active. Besides, the Activity result in [9] was “Non-toxic”; in series [10] it was “Toxic”; in series [11], 10%. For the same compound, the TGI entry in series [12], in series [14] and in series [15] was “Active” in each case. On to `CC(=O)O[C@H]1C[C@H]2[C@H]([C@@H]3[C@@H](O)[C@@H]4[C@H]([C@H](C)C=C5OC(=O)[C@@](C)(O)[C@@]54C)[C@]31C)[C@@H](O)C(=O)[C@H]1C[C@@H]3O[C@@H]3[C@H](OC(=O)CC(C)C)[C@@]12C`, for which, in series [1], the midpoint of inhibition, the IC50, lay at 47 nM. Moreover, the “Ratio IC50” value in [16] was 42. `CC(=O)O[C@H]1[C@H]2[C@H]([C@@H]3[C@@H](O)[C@@H]4[C@H]([C@H](C)[C@@H]5O[C@@]56OC(=O)[C@@](C)(O)[C@]46C)[C@@]3(C)[C@H]1OC(C)=O)[C@@H](O)C(=O)[C@@]1(O)C[C@@H]3O[C@@H]3[C@H](OC(C)=O)[C@]21C`: the IC50 in series [1] is 8.4 nM. The same measure, in the same setting: for `CC(=O)O[C@@H]1[C@H]2[C@@H]3C(=O)C(O)=C4C[C@@H]5O[C@@H]5[C@H](OC(C)=O)[C@]4(C)[C@H]3[C@H](OC(C)=O)[C@H](OC(C)=O)[C@]2(C)[C@H]2[C@H](C)[C@@H]3O[C@@]34OC(=O)[C@@](C)(O)[C@]4(C)[C@H]12` the value was 820 nM. On the same count and under the same terms, with `CC(=O)O[C@@H]1[C@H]2[C@H]3[C@H]([C@H](OC(C)=O)[C@H](OC(C)=O)[C@]2(C)[C@H]2[C@H](C)[C@@H]4O[C@@]45OC(=O)[C@@](C)(O)[C@]5(C)[C@H]12)[C@@]1(C)[C@@H](OC(C)=O)[C@H]2O[C@H]2C[C@]1(O)C(=O)[C@@H]3OC(C)=O` the figure was 15.6 nM; with `CC(=O)O[C@@H]1[C@H]2[C@@H]3[C@@H](O)C(=O)[C@H]4C[C@@H]5O[C@@H]5[C@H](OC(C)=O)[C@]4(C)[C@H]3C[C@H](OC(C)=O)[C@]2(C)[C@H]2[C@H](C)[C@@H]3O[C@@]34OC(=O)[C@@](C)(O)[C@]4(C)[C@H]12`, 188 nM; with `CC(=O)O[C@@H]1[C@H]2[C@@H]3[C@@H](OC(C)=O)C(=O)[C@@]4(O)C[C@@H]5O[C@@H]5[C@H](OC(C)=O)[C@]4(C)[C@H]3C[C@H](OC(C)=O)[C@]2(C)[C@H]2[C@H](C)[C@@H]3O[C@@]34OC(=O)[C@@](C)(O)[C@]4(C)[C@H]12`, 29.6 nM. Regarding `CC(=O)O[C@@H]1[C@H]2[C@H]3[C@H]([C@H](OC(C)=O)[C@H](OC(C)=O)[C@]2(C)[C@H]2[C@H](C)[C@@H]4O[C@@]45OC(=O)[C@@](C)(O)[C@]5(C)[C@H]12)[C@]1(C)[C@H](C[C@@H]2O[C@@H]2[C@@H]1OC(C)=O)C(=O)[C@@H]3O`, in series [17], the “Ratio IC50” value was determined as 231. Take `CC(=O)O[C@@H]1[C@H](O)[C@H]2[C@@H]3[C@@H](O)[C@@H]4[C@H]([C@H](C)C=C5OC(=O)[C@@](C)(O)[C@@]54C)[C@@]3(C)[C@@H](OC(C)=O)[C@@H](OC(C)=O)[C@@H]2[C@]2(C)[C@@H]1C[C@@H]1O[C@@H]1[C@@H]2OC(C)=O`: the outcome in series [7] was inactive. `CC(=O)O[C@@H]1[C@H]2[C@@H]3C(=O)C(O)=C4C[C@@H]5O[C@@H]5[C@H](OC(C)=O)[C@]4(C)[C@H]3[C@H](OC(C)=O)[C@H](OC(C)=O)[C@]2(C)[C@@H]2[C@@H]1[C@]1(C)C(=C[C@H]2C)OC(=O)[C@@]1(C)O` showed a half-inhibitory concentration (IC50) in series [1] of 3480 nM.
